Reference: PMC5901648 (Cancer, 2017)
Counter-ions that a name gives are not always drawn. Like-named read-outs stand apart in the source and are kept apart here.

How the values were obtained:
[1] = cited from earlier work
[2] = in vivo studies; cited from earlier work
[3] = test system: histone H3 acetylation (AcH3) in peripheral blood mononuclear cells; assay: Pharmacodynamics: AcH3 levels in PBMCs; type: in vivo, human; details: ten subjects; maximal at 3 h post-dose; no dose-dependent increase
[4] = test system: patients with advanced hematological malignancies; assay: Efficacy; type: in vivo, human
[5] = test system: patients with advanced solid tumors; details: cited from earlier work; for stable disease (SD) as best response, patients: advanced solid tumors
[6] = test system: patients with advanced hematological malignancies; assay: Phase 1 dose escalation, safety and toxicity, Arm 1; details: human, in vivo
HDAC = details: pan-HDACI; cited from earlier work
[7] = Plasma pharmacokinetics of pracinostat; type: in vivo, human; details: for half-life / Tmax / AUC(0-inf) / Cmax: human, plasma; for AUC(0-inf): AUC0-inf
Summary of the method: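 The test compound was given orally at 10–120 mg to patients with hematologic malignancies. AUC0-inf was noncompartmental, t1/2 came from the terminal log-linear phase (≥3 last points), and Cmax/Tmax were read from the curves.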

[8] = po, 40 mg, Day 15, 40 mg oral, n=5, mean±SD
[9] = po, 40 mg, Day 1, 40 mg oral, n=6, mean±SD
[10] = po, 60 mg, Day 1, 60 mg oral, n=3, mean±SD
[11] = po, 60 mg, Day 15, 60 mg oral, n=3, mean±SD
[12] = po, 80 mg, Day 1, 80 mg oral, n=3, mean±SD
[13] = po, 80 mg, Day 15, 80 mg oral, n=3, mean±SD
[14] = po, 100 mg, Day 1, 100 mg oral, n=3, mean±SD
[15] = po, 100 mg, Day 15, 100 mg oral, n=3, mean±SD
[16] = po, 120 mg, Day 1, 120 mg oral, n=6, mean±SD
[17] = po, 120 mg, Day 15, 120 mg oral, n=2, mean

## O=C(CCCCCCC(=O)Nc1ccccc1)NO [vorinostat]
[1]
  half-life: 1 to 2 h

## CCCCc1nc2cc(/C=C/C(=O)NO)ccc2n1CCN(CC)CC [Pracinostat, 3-[2-butyl-1-(2-diethylaminoethyl)-1H-benzoimidazol-5-yl]-N-hydroxyacrylami-hydrochloride]
[2]
  increased half-life (t1/2) compared to vorinostat: 3.3 fold
  increased oral bioavailability compared to vorinostat: 4.1 fold
[3]
  AcH3 levels in PBMCs: increased across all dose levels
[4]; 80 mg dose level, 11 cycles
  PFS of responding AML patient: 362 days
[4]; 120 mg dose level, 8 cycles
  PFS of responding AML patient: 197 days
[4]; 32 evaluable patients
  progressive disease: 31%
  responders (CR or CCyR): 6%
[4]; 95% CI: 114.0- NA
  Median OS: 362 days
[4]; Thirteen patients of 44
  patients who died: 30%
[5]; ref 12
  stable disease (SD) as best response, patients: 32%
[5]; ref 13
  stable disease (SD) as best response, patients: 21%
[5]; continuous 5-day dosing every 2 weeks
  dose of early emergence of grade 3 TRAEs and DLTs: 20 mg
[6]
  AEs leading to a dose-interruption, patients: 34%
  AEs leading to a dose-reduction, patients: 27%
  Anemia, treatment-related adverse event, All Grades: 5%
  Anemia, treatment-related adverse event, Grade ≥ 3: 5%
  Anorexia, treatment-related adverse event, All Grades: 23%
  Anorexia, treatment-related adverse event, Grade ≥ 3: 2%
  Constipation, treatment-related adverse event, All Grades: 5%
  Constipation, treatment-related adverse event, Grade ≥ 3: 0%
  Diarrhea, treatment-related adverse event, All Grades: 16%
  Diarrhea, treatment-related adverse event, Grade ≥ 3: 2%
  Elevated ALT, treatment-related adverse event, All Grades: 0%
  Elevated ALT, treatment-related adverse event, Grade ≥ 3: 0%
  Fatigue, treatment-related adverse event, All Grades: 41%
  Fatigue, treatment-related adverse event, Grade ≥ 3: 11%
  Infections, treatment-related adverse event, All Grades: 9%
  Infections, treatment-related adverse event, Grade ≥ 3: 9%
  Nausea, treatment-related adverse event, All Grades: 30%
  Nausea, treatment-related adverse event, Grade ≥ 3: 0%
  Neutropenia, treatment-related adverse event, All Grades: 2%
  Neutropenia, treatment-related adverse event, Grade ≥ 3: 2%
  QTc prolongation, treatment-related adverse event, All Grades: 7%
  QTc prolongation, treatment-related adverse event, Grade ≥ 3: 5%
  Thrombocytopenia, treatment-related adverse event, All Grades: 14%
  Thrombocytopenia, treatment-related adverse event, Grade ≥ 3: 11%
  Vomiting, treatment-related adverse event, All Grades: 14%
  Vomiting, treatment-related adverse event, Grade ≥ 3: 0%
  discontinuation of pracinostat due to an AE, patients: 25%
  patients who experienced a grade ≥ 3 TRAE: 20%
  patients who experienced at least 1 TRAE: 77%
  pracinostat doses at which grade ≥ 3 thrombocytopenia was experienced: ≥ 80 mg
[6]; 28 days
  DLTs, patients: 13%
  doses at which DLTs occurred: ≥ 40 mg
[6]; po, 28 days
  recommended phase II dose (RP2D): 60 mg
HDAC
  potency relative to vorinostat: about twice
[7]; 100-mg dose level
  accumulation between Day 1 and Day 15 following repeated dosing: moderate accumulation
[7]; all dose levels
  plasma concentrations relative to IC50 for HDAC 1, 2, and 3: above the 50% inhibitory concentration (IC50)
[7]; oral, 120 mg, prolonged t1/2 reaching, discussion summary
  half-life: ≤ 14 h
[7]; oral, range over dose levels, 40-120 mg, Days 1 and 15
  Tmax: 0.8 to 1.3 h
[7]; oral, mean t1/2, range over dose levels, 40-120 mg, Days 1 and 15
  half-life: 7 to 14.1 h
[7]; [8]
  AUC(0-inf): 0.477 ± 0.191 µg·h/mL
  Cmax: 0.064 ± 0.019 µg/mL
  Tmax: 1.3 ± 0.7 h
[7]; [9]
  Cmax: 0.084 ± 0.034 µg/mL
  Tmax: 1.1 ± 0.7 h
[7]; po, 40 mg, t1/2, Day 1, 40 mg oral, n=6, mean±SD
  half-life: 9.4 ± 3.5 h
[7]; po, 40 mg, t1/2, Day 15, 40 mg oral, n=5, mean±SD
  half-life: 10.7 ± 2.3 h
[7]; [10]
  AUC(0-inf): 0.948 ± 1.14 µg·h/mL
  Cmax: 0.133 ± 0.117 µg/mL
  Tmax: 1 ± 0.5 h
[7]; [11]
  AUC(0-inf): 0.766 ± 0.746 µg·h/mL
  Cmax: 0.118 ± 0.135 µg/mL
  Tmax: 0.8 ± 0.3 h
[7]; po, 60 mg, t1/2, Day 1, 60 mg oral, n=3, mean±SD
  half-life: 12.1 ± 2.3 h
[7]; po, 60 mg, t1/2, Day 15, 60 mg oral, n=3, mean±SD
  half-life: 11.8 ± 3.4 h
[7]; [12]
  AUC(0-inf): 1.05 ± 0.803 µg·h/mL
  Cmax: 0.189 ± 0.182 µg/mL
  Tmax: 1.3 ± 0.8 h
[7]; [13]
  AUC(0-inf): 0.977 ± 0.459 µg·h/mL
  Cmax: 0.164 ± 0.122 µg/mL
  Tmax: 1.2 ± 0.3 h
[7]; po, 80 mg, t1/2, Day 1, 80 mg oral, n=3, mean±SD
  half-life: 7 ± 1.1 h
[7]; po, 80 mg, t1/2, Day 15, 80 mg oral, n=3, mean±SD
  half-life: 9.3 ± 4.1 h
[7]; [14]
  AUC(0-inf): 1.17 ± 0.347 µg·h/mL
  Cmax: 0.187 ± 0.099 µg/mL
  Tmax: 1.2 ± 0.3 h
[7]; [15]
  AUC(0-inf): 1.99 ± 0.682 µg·h/mL
  Cmax: 0.314 ± 0.143 µg/mL
  Tmax: 1 ± 0.5 h
[7]; po, 100 mg, t1/2, Day 1, 100 mg oral, n=3, mean±SD
  half-life: 8.4 ± 1.1 h
[7]; po, 100 mg, t1/2, Day 15, 100 mg oral, n=3, mean±SD
  half-life: 13.7 ± 5.6 h
[7]; [16]
  AUC(0-inf): 1.36 ± 0.725 µg·h/mL
  Cmax: 0.202 ± 0.083 µg/mL
  Tmax: 1.2 ± 0.4 h
[7]; [17]
  AUC(0-inf): 0.757 µg·h/mL
  Cmax: 0.096 µg/mL
  Tmax: 1 h
[7]; po, 120 mg, t1/2, Day 1, 120 mg oral, n=6, mean±SD
  half-life: 10.8 ± 3 h
[7]; po, 120 mg, t1/2, Day 15, 120 mg oral, n=2, mean
  half-life: 14.1 h
[7]; in vivo
  effect of AZA administration on PK parameters for pracinostat: not affected
